Here are results for 27 molecules from ChEMBL document CHEMBL1134672, “Design and synthesis of 4-substituted benzamides as potent, selective, and orally bioavailable I(Ks) blockers” (J Med Chem, 2001).

Where only a bound is given, the exact number is not on record here.

Tested on in the first data set: not listed separately
Briefly: Bioavailability in rat. In kind it is ADME, organism-based. To be noted: in vivo. In a few lines: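 Rats were dosed orally and screened for plasma drug levels. Compounds reaching plasma concentrations of >75 nM were then tested individually for oral bioavailability by standard methods.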
As a reminder, the bioavailability is dose-corrected exposure relative to a reference, in per cent. `CC1(C)CCCC1CNC(=O)c1ccc(-c2noc(CCC(F)(F)F)n2)cc1` (single isomer, unassigned; form 2) came in with a bioavailability of 23%. In turn, `CCCCc1noc(-c2ccc(C(=O)NC[C@H]3CCCC3(C)C)cc2)n1` yielded a bioavailability of less than 1%.

Tested on in a further data set: not listed separately
Briefly: Compound was evaluated for half life period when administered intravenously. It is filed as ADME, organism-based. To be noted: in vivo, iv. In a few lines:
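Half-life was determined in rats after intravenous administration.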
In general, half-life refers to the time needed for the level to fall by half in the phase considered. High values mean slow decline, low ones rapid decline. `CC1(C)CCCC1CNC(=O)c1ccc(-c2noc(CCC(F)(F)F)n2)cc1` (single isomer, unassigned; form 2): the half-life was 3.2 h. As for `CCCCc1noc(-c2ccc(C(=O)NC[C@H]3CCCC3(C)C)cc2)n1`, the half-life was 4.2 h.

The target in another data set is T1, Potassium voltage-gated channel subfamily KQT member 1 (Cavia porcellus, UniProt O70344).
T1 sequence (O70344 whole entry): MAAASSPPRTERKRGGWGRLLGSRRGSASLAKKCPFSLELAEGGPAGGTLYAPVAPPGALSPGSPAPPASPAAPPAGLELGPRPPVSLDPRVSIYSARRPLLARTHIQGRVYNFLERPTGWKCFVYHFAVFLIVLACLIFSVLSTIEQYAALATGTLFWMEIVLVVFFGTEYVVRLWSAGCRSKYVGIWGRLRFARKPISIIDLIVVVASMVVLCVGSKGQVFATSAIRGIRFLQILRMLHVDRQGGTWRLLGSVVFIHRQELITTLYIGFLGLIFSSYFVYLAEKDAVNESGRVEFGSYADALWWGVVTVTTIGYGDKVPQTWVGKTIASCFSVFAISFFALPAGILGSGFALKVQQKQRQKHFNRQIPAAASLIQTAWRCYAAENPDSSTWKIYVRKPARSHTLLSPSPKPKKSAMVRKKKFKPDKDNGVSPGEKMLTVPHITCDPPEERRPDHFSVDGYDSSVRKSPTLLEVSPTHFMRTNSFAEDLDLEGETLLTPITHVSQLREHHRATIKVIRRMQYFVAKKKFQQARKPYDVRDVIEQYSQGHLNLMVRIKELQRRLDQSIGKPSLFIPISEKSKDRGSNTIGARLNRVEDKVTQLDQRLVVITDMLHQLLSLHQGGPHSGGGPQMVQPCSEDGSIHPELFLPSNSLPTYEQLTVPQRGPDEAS
The data set can be described thus: Molar concentration required to inhibit 50% of the activating delayed-rectifier K+ current in isolated guinea pig ventricular myocytes.
Conditions: not given
In a few lines:
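Native IKs recorded by voltage clamp in isolated guinea pig ventricular myocytes, with ionic solutions and voltage protocol designed to isolate IKs from other currents.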
Usually IC50 stands for the concentration that gives 50% inhibition. Higher therefore signals weaker potency in that assay. Turning to `Cc1noc(-c2ccc(C(=O)NCC3CCCC3(C)C)cc2)n1` (stereo in doubt; 21(A)), the IC50 turned out to be 220 nM. `CCCCCCOc1ccc(C(=O)NCC2CCCCC2(C)C)cc1` (stereo in doubt; 13(A)): the midpoint of inhibition, the IC50, lay at 1400 nM.

As for `CC1(C)CCCC1CNC(=O)c1ccc(-c2noc(CCC(F)(F)F)n2)cc1` (single isomer, unassigned; form 2), half-maximal inhibition (IC50) required 40 nM. With `CN1C(=O)[C@H](NC(=O)/C=C/c2ccc(Cl)cc2Cl)N=C(c2ccccc2)c2ccccc21`, inhibition was half-maximal at 31 nM (IC50).

In turn, `Cc1noc(-c2ccc(C(=O)NCC3CCCC3(C)C)cc2)n1` (stereo in doubt; 21(B)) yielded an IC50 of 580 nM. `CCCCCCOc1ccc(C(=O)NC2CCCC2(C)C)cc1` (stereo unspecified): the IC50 is more than 30000 nM.

`CCCCc1noc(-c2ccc(C(=O)NC[C@H]3CCCC3(C)C)cc2)n1` came in with an IC50 of 2 nM. Regarding `CC(C)(C)CCNC(=O)c1ccc(-n2ccc3ccccc32)cc1`, inhibition was half-maximal at 260 nM (IC50). In turn, `CCCCCCOc1ccc(C(=O)CCN2CCCCC2)cc1` gave a half-maximal inhibitory concentration (IC50) of 4000 nM. Molecule `CCCc1noc(-c2ccc(C(=O)NCC3CCCC3(C)C)cc2)n1` (single isomer, unassigned; form 2) registered an IC50 of 10 nM. The molecule `CC(C)(C)CCNC(=O)c1ccc(-c2nc(-c3ccccc3)no2)cc1` returned an IC50 of 130 nM. With `CCCCCCOc1ccc(C(=O)NC2CCC(C)(C)C2)cc1` (stereo unspecified), it took 360 nM to reach half-maximal inhibition (IC50). Turning to `CCCCCCOc1ccc(C(=O)NCC2CCCCC2(C)C)cc1` (stereo in doubt; 13(B)), the IC50 is more than 3000 nM. For `CC1(C)CCCC1CNC(=O)c1ccc(-c2noc(CCC(F)(F)F)n2)cc1` (single isomer, unassigned; form 1), the IC50 amounted to 27 nM. `CCCCCCOc1ccc(C(=O)NCCC(C)(C)C)cc1`: it took 250 nM to reach half-maximal inhibition (IC50). The molecule `CCCc1noc(-c2ccc(C(=O)NCC3CCCC3(C)C)cc2)n1` (single isomer, unassigned; form 1) had an IC50 of 27 nM. On to `CC1(C)CCCC1CNC(=O)c1ccc(-c2nc(CC3CC3)no2)cc1` (single isomer, unassigned; form 2), for which 18 nM corresponded to half-maximal inhibition (IC50).

`CCCCCCOc1ccc(C(=O)NCC2CCCC2(C)C)cc1` (single isomer, unassigned; form 2) had an IC50 of 160 nM. As to `CC(C)(C)CCNC(=O)c1ccc(-c2ccccc2)cc1`, the 50% inhibitory concentration (IC50) was determined as 540 nM. For the molecule `CCCCCCOc1ccc(C(=O)NCC2CCCC2(C)C)cc1` (single isomer, unassigned; form 1), the IC50 is 710 nM. Turning to `CCN(CC)C(=O)COc1ccc(C(C)(C)CC(C)(C)C)cc1`, the IC50 is 5000 nM.

In the case of `CC1(C)CCCC1CNC(=O)c1ccc(-c2nc(CC3CC3)no2)cc1` (single isomer, unassigned; form 1), the IC50 came out at 23 nM.

In turn, `CCCCCCOc1ccc(C(=O)N2CCC(C(C)(C)C)C2)cc1` (stereo unspecified) displayed an IC50 of more than 3000 nM. Regarding `CCCCc1noc(-c2ccc(C(=O)NC[C@@H]3CCCC3(C)C)cc2)n1`, the IC50 was found to be 9 nM. In turn, `CCCCCCOc1ccc(C(=O)NCC2CCCC(C)(C)C2)cc1` (stereo unspecified) yielded an IC50 of 370 nM. Same read-out and setting: the same measure for `CCCCCCOc1ccc(C(=O)NCCN(CC)CC)cc1`: 3500 nM. For the molecule `CCCCc1noc(-c2ccc(C(=O)NCCC(C)(C)C)cc2)n1`, the midpoint of inhibition, the IC50, lay at 23 nM.
